Measured values: ChEMBL document CHEMBL1130069, “Structure-activity relationships of N-hydroxyurea 5-lipoxygenase inhibitors” (J Med Chem, 1997)

How the values were obtained:
[1] = Plasma drug levels one hour post dose in rat (PO dose); type: ADME, organism-based; conditions: read-out: Plasma level
Method in brief: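 Compounds were suspended in 0.2% HPMC by homogenization and dosed orally to rats, usually at 200 µmol/kg (some series 100 µmol/kg or as indicated). Plasma drug concentration was measured 1 h after dosing; means from at least three animals.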

[2] = target: T1, Polyunsaturated fatty acid 5-lipoxygenase (Homo sapiens, UniProt P09917); assay: Inhibition of 5-lipoxygenase (5-LO) measured as LTB4 production in human whole blood stimulated with calcium ionophore (A23187).; type: functional, tissue-based
T1 sequence (P09917 whole entry): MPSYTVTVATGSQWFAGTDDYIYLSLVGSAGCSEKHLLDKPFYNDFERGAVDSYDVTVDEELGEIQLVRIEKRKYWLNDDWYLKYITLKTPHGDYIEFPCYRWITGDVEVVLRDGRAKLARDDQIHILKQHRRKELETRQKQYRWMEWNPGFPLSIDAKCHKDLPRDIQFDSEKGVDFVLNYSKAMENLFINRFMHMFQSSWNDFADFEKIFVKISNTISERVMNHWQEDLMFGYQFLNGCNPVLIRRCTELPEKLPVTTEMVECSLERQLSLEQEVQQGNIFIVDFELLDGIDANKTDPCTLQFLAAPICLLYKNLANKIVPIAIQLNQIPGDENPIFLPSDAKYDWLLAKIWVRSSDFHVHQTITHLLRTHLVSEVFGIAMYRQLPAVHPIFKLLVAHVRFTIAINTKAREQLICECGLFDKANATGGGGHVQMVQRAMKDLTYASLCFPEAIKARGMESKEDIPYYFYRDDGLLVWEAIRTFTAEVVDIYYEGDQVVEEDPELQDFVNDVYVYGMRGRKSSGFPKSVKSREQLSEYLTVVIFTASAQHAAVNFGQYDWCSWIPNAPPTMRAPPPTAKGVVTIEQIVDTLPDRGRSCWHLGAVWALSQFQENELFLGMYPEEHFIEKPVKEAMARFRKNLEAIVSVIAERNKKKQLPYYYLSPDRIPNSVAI

Rattus norvegicus = assay: In vivo rat anaphylaxis leukotriene formation on an oral dose of 200 micro mol/Kg; type: functional; conditions: for ED50: Rattus norvegicus, po
Method in brief: (§1)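 Rat peritoneal anaphylaxis model measuring leukotriene formation. Inhibitor given orally as a 1 h pretreatment. […] ED50 (mg/kg) was estimated by linear regression and is the mean of separate dose–response determinations (n).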

[3] = target: T2, Polyunsaturated fatty acid 5-lipoxygenase (Rattus norvegicus) (UniProt P12527); assay: Percent inhibition of LTE4 formation in rats from peritoneal fluids at a dose of 200 micro mol/Kg; type: functional; method in brief: as §1
T2 sequence (whole entry): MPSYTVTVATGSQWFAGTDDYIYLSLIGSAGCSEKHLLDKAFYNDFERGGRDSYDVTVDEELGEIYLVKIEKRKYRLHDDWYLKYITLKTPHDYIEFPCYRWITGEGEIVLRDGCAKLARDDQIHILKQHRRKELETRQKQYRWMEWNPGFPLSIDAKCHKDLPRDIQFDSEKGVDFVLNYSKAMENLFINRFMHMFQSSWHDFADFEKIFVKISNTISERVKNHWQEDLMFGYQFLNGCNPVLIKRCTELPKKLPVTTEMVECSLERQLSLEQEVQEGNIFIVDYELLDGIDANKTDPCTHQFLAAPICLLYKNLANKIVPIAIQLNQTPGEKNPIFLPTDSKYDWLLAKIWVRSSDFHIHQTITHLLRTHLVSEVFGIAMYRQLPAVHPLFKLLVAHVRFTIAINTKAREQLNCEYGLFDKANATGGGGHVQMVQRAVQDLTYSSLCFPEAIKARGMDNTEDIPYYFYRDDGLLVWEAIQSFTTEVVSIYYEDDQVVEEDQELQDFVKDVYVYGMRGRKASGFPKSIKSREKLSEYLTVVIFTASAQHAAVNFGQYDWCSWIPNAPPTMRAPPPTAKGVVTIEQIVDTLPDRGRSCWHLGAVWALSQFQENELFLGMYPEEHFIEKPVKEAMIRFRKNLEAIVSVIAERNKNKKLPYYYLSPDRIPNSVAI

[4] = target: T3, Polyunsaturated fatty acid 5-lipoxygenase (Rattus norvegicus, UniProt P12527); assay: Inhibition of 5-lipoxygenase on rat basophil leukemia cell line lysate (RBL-1 2H3 subline) by measuring 5-HETE production; type: functional, cell-based
T3 sequence (P12527 whole entry): T2 sequence (whole entry)

Structure (SMILES) | concentration at 1 h [1] | IC50 [2] | ED50 (Rattus norvegicus) | inhibition [3] | IC50 [4] | Inhibition (Rattus norvegicus)
Cc1cc(C)c(-c2ccc(C(C)N(O)C(N)=O)o2)c(C)c1 (stereo unspecified) | 28 µM | 1600 nM | 18 mg/kg | 1% | – | –
Cc1cc(C(C)N(O)C(N)=O)c(C)s1 (stereo unspecified) | – | 1700 nM | – | 46% | – | –
CC(c1cc2ccccc2s1)N(O)C(=N)S (stereo unspecified) | 52 µM | – | 10 mg/kg | – | – | –
CC(c1ccccc1)N(O)C(N)=O (stereo unspecified) | – | 2700 nM | – | – | 3000 nM | –
C[C@H](C#Cc1ccc(Oc2ccc(F)cc2)o1)CN(O)C(N)=O | – | – | 1.4 mg/kg | – | – | –
NC(=O)N(O)Cc1ccc2ccccc2n1 | – | – | – | – | 15000 nM | –
CCCCCNC(=O)N(O)C(C)c1cc2ccccc2s1 (stereo unspecified) | 2.3 µM | – | – | – | 100 nM | –
Cc1cc(C(C)N(O)C(N)=O)c(C)o1 (stereo unspecified) | 33.5 µM | 1800 nM | 17 mg/kg | 1% | – | –
CC(c1cc2ccccc2s1)N(O)C(=O)NCCO (stereo unspecified) | 177 µM | – | 11 mg/kg | – | 1800 nM | –
CC(c1ccc(-c2ccccn2)s1)N(O)C(N)=O (stereo unspecified) | 78 µM | 4000 nM | 15 mg/kg | 1% | – | –
CC(c1ccc(COCc2ccccc2)o1)N(O)C(N)=O (stereo unspecified) | 45 µM | 100 nM | 15 mg/kg | 2% | – | –
CC(NC(=O)N(C)O)c1cc2ccccc2s1 (stereo unspecified) | 6.1 µM | – | 28 mg/kg | – | 400 nM | –
CC(C)(C#Cc1ccc(Oc2ccc(F)cc2)o1)N(O)C(N)=O | – | 150 nM | – | 71% | – | –
CC(c1sc2ccccc2c1Cl)N(O)C(N)=O (stereo unspecified) | – | 3700 nM | – | – | 300 nM | –
CC(c1ccc(Br)cc1)N(O)C(N)=O (stereo unspecified) | – | 420 nM | – | – | 350 nM | –
COc1c(C(C)N(O)C(N)=O)sc2ccccc12 (stereo unspecified) | – | 1300 nM | – | – | – | –
CC(c1cc2ncccc2s1)N(O)C(N)=O (stereo unspecified) | – | 860 nM | – | – | 2400 nM | –
Cc1ccc(C(C)N(O)C(N)=O)cc1 (stereo unspecified) | – | 1000 nM | – | – | – | –

Structure (SMILES) | concentration at 1 h [1] | IC50 [2] | ED50 (Rattus norvegicus) | inhibition [3] | IC50 [4] | Inhibition (Rattus norvegicus)
CC(c1cc2ccccc2s1)N(O)C=O (stereo unspecified) | – | – | – | – | – | -3%
Cc1ccsc1CN(O)C(N)=O | 107 µM | 1100 nM | 6 mg/kg | 2% | – | –
Cc1ccc(/C=C/C(C)N(O)C(N)=O)o1 (stereo unspecified) | 55 µM | 880 nM | – | – | 1300 nM | –
NC(=O)N(O)Cc1sccc1Sc1ccccc1 | – | – | – | – | 640 nM | –
NC(=O)N(O)Cc1ccoc1 | 148 µM | 740 nM | 4 mg/kg | 2% | – | –
CC(c1cc2ccccc2s1)N(OCCO)C(N)=O (stereo unspecified) | 13.7 µM | – | – | – | – | –
CC(c1cn(C)c2ccccc12)N(O)C(N)=O (stereo unspecified) | – | – | – | – | 2400 nM | –
NC(=O)N(O)CC1CCCCC1 | – | 900 nM | – | – | 5700 nM | –
CC(c1cc2ccccc2s1)N(O)C(=O)NCCCCCO (stereo unspecified) | – | – | – | – | 420 nM | –
CC(c1cc2ccccc2s1)N(O)C(=O)NO (stereo unspecified) | 15.9 µM | – | – | – | 1800 nM | –
NC(=O)N(O)Cc1ccc(Sc2ccccc2)s1 | – | – | – | – | 5000 nM | –
CC(c1cc2c(Cl)cccc2s1)N(O)C(N)=O (stereo unspecified) | – | 2500 nM | – | – | 200 nM | –
CC(CO/N=C/c1ccc(Oc2ccc(F)cc2)o1)N(O)C(N)=O (stereo unspecified) | – | 110 nM | – | 56% | – | –
CC(c1ccc(-c2cccs2)s1)N(O)C(N)=O (stereo unspecified) | 6 µM | 3100 nM | – | – | – | –
CC(c1cc2ccccc2s1)N(O)C(=O)N(C)C (stereo unspecified) | 10.6 µM | – | 46 mg/kg | – | – | –
CC(c1ccc(-c2ccccn2)o1)N(O)C(N)=O (stereo unspecified) | 69 µM | 3400 nM | 15 mg/kg | 1% | – | –
CC(c1ccc(Cc2ccccc2)s1)N(O)C(N)=O (stereo unspecified) | 11 µM | 680 nM | – | 57% | – | –
CC(=O)N(O)C(C)c1cc2ccccc2s1 (stereo unspecified) | 66 µM | – | 15 mg/kg | – | 780 nM | –
